Experimental data taken from ChEMBL document CHEMBL1144441, “Identification of a novel cardenolide (2''-oxovoruscharin) from Calotropis procera and the hemisynthesis of novel derivatives displaying potent in vitro antitumor activities and high in vivo tolerance: structure-activity relationship analyses” (J Med Chem, 2005).

Legend:
[1] = test system: U373 MG; experiment: Concentration required for 50% growth inhibition of human U373 cancer cell lines after 3 days of culture; type: functional, cell-based, U-373MG ATCC; settings: 72 h
How it was run: (§1)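 MTT overall-growth assay on the five lines. Cells were plated for 24 h at 10 000–40 000 cells/mL, depending on cell type. Nine concentrations from 10^-9 to 10^-5 M in semilog steps were applied for 72 h. Formazan was read at 570 nm against a 630 nm reference, in sextuplicate. IC50 = concentration reducing overall growth by 50% versus untreated control.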

[2] = test system: LoVo; experiment: Concentration required for 50% growth inhibition of human LoVo cancer cell lines after 3 days of culture; type: functional, cell-based; settings: 72 h; how it was run: as §1
[3] = test system: Mus musculus; experiment: Maximum tolerated dose after intraperitoneal administration in mouse (period of 28 days); type: functional
How it was run: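 Healthy, non-tumour-bearing B6D2F1 mice given one acute intraperitoneal dose, three mice per dose group, doses 5, 10, 20, 40, 80, 120 and 160 mg/kg. Survival and body weight followed for 28 days after injection. MTD is the highest single dose causing no deaths over the period.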

[4] = test system: A549; experiment: Concentration required for 50% growth inhibition of human A549 cancer cell lines after 3 days of culture; type: functional, cell-based; settings: A549, 72 h; how it was run: as §1
[5] = biological target: Sodium/potassium-transporting ATPase subunit alpha-1 (Sus scrofa, UniProt P05024); experiment: In vitro inhibitory activity against porcine Na+/K+-ATPase
How it was run: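 Porcine cerebral cortex Na+/K+-ATPase (3 × 10-3 units), preincubated 30 min at 37 °C in 30 mM Tris-HCl pH 7.4, 5 mM MgCl2 with inhibitor (1 to 50 000 nM). ADP formation coupled via pyruvate kinase/lactate dehydrogenase, excess phosphoenolpyruvate, to NADH oxidation.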

[6] = test system: HCT-15; experiment: Concentration required for 50% growth inhibition of human HCT-15 cancer cell lines after 3 days of culture; type: functional, cell-based; settings: HCT-15, 72 h; how it was run: as §1
[7] = Concentration required for 50% growth inhibition of human Hs 683 cancer cell lines after 3 days of culture; type: functional, cell-based; settings: 72 h; how it was run: as §1

For C[C@@H]1C[C@@]2(N=C(N)CS2)C2(O[Si](C)(C)C)O[C@@H]3C[C@@]4(CO[Si](C)(C)C)[C@@H](CC[C@@H]5[C@@H]4CC[C@]4(C)[C@@H](C6=CC(=O)OC6)CC[C@]54CO)C[C@H]3O[C@@H]2O1 (some centres not stated), the IC50 [1] was 4.62 µM, the IC50 [2] was 3.85 µM and the MTD [3] was >160 mg/kg. The IC50 [4] was 2.58 µM, the IC50 [5] was 4.08 µM and the IC50 [6] was 3.66 µM. The IC50 [7] was 1.11 µM.
